Measured values reported in ChEMBL document CHEMBL3352401, “Synthesis and antiviral activity of new phenylimidazopyridines and N-benzylidenequinolinamines derived by molecular simplification of phenylimidazo[4,5-g]quinolines” (Eur J Med Chem, 2014).

Key:
[1] = Antiviral activity against Bovine viral diarrhea virus 1-NADL ATCC VR-534 infected in MDBK cells assessed as protection from virus-induced cytopathogenicity after 3 to 4 days by MTT method; type: functional, cell-based; settings: Bovine viral diarrhea virus isolates and strains, ATCC VR-534, MDBK
Procedure, shortened: (§1)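 Confluent monolayers grown overnight (BHK-21 at 5×10⁴ cells/well for YFV and Reo-1; MDBK at 3×10⁴ cells/well for BVDV). Infection at m.o.i. 0.01 for 2 h in maintenance MEM-Earle with 0.5% inactivated FBS, then serial compound dilutions added. Viability read by MTT after 3–4 days at 37 °C. EC50 taken from linear regression against untreated controls.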

[2] = Cytotoxicity against mock-infected bovine MDBK cells assessed as reduction in proliferation after 72 hrs by MTT method; type: cell-based, Bos taurus; settings: cattle
Procedure, shortened: (§2)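 MDBK and BHK cells seeded at 6 × 10⁵ and 1 × 10⁶ cells/mL respectively. Medium was MEM-Earle with L-glutamine, 1 mM pyruvate and kanamycin, plus 10% horse serum (MDBK) or 10% FBS (BHK). Cells exposed to serial compound dilutions at 37 °C, 5% CO₂; MTT viability read at 72 h. CC50 by linear regression versus untreated controls.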

[3] = Cytotoxicity against mock-infected human MT4 cells assessed as reduction in proliferation after 96 hrs by MTT method; type: cell-based
Procedure, shortened: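 Exponentially growing MT-4 cells seeded at 1 × 10⁵ cells/mL in RPMI-1640 with 10% FBS, penicillin and streptomycin. Held 96 h at 37 °C, 5% CO₂ with or without serial compound dilutions; viability by MTT. Compounds dissolved in DMSO at 100 mM stock, then diluted in medium. CC50 by linear regression.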

[4] = tested on: Human immunodeficiency virus 1; test: Antiviral activity against HIV-13B infected in MT4 cells assessed as protection from virus-induced cytopathogenicity after 4 days by MTT method; type: functional, organism-based; settings: Human immunodeficiency virus 1, 3B, MT4, 96 h
Procedure, shortened: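 HIV-1 IIIB, taken from persistently infected H9/IIIB supernatant. MT-4 cells (1×10⁴/well) in RPMI with serial compound dilutions, infected with 100 CCID50 (m.o.i. 0.01). Viability by MTT after 4 days at 37 °C. EC50 = 50% protection from cytopathogenicity, by linear regression against untreated controls. Compounds kept as 100 mM DMSO stocks, diluted in medium.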

[5] = Cytotoxicity against mock-infected hamster BHK21 cells assessed as reduction in proliferation after 72 hrs by MTT method; type: cell-based, Mesocricetus auratus, BHK-21; procedure, shortened: as §2
Yellow fever virus = test: Antiviral activity against Yellow fever virus 17D Stamaril Pasteur J07B01 infected in BHK21 cells assessed as protection from virus-induced cytopathogenicity after 3 to 4 days by MTT method; type: functional, cell-based; settings: Stamaril Pasteur J07B01, BHK-21; procedure, shortened: as §1
[6] = Antiviral activity against Simian virus 12 3651 (ATCC VR- 214) infected in BHK21 cells assessed as protection from virus-induced cytopathogenicity after 3 to 4 days by MTT method; type: functional, cell-based; settings: BHK-21; procedure, shortened: as §1
[7] = Cytotoxicity against mock-infected African green monkey Vero 76 cells assessed as reduction in proliferation after 48 to 96 hrs by MTT method; type: cell-based; settings: chlorocebus sabaeus, Vero 76 cells (mock-infected)
Procedure, shortened: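 Vero-76 cells seeded at 4 × 10⁵ cells/mL in D-MEM with L-glutamine, kanamycin and 10% FBS. Incubated at 37 °C, 5% CO₂, with or without serial dilutions of compound; viability read by MTT after 48–96 h. Run in parallel with antiviral assays. CC50 obtained by linear regression of % of untreated control.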

Coxsackievirus B5 = test: Antiviral activity against Coxsackievirus B5 Faulkner (ATCC VR-185) infected in Vero 76 cells after 3 days by plaque reduction assays; type: functional, organism-based; settings: Enterovirus B, Vero 76, 72 h
[8] = tested on: Human poliovirus 1 strain Sabin; test: Antiviral activity against Poliovirus 1 strain Sabin ATCC VR-1562 infected in Vero 76 cells after 2 days by plaque reduction assays; type: functional, organism-based; settings: Enterovirus C, ATCC VR-1562, Vero 76, 48 h
[9] = Antiviral activity against Human respiratory syncytial virus A2 ATCC VR-1540 infected in Vero 76 cells after 5 days by plaque reduction assays; type: functional, cell-based; settings: ATCC VR-1540, Vero 76, 120 h
[10] = tested on: Vesicular stomatitis Indiana virus; test: Antiviral activity against Vesicular stomatitis Indiana virus ATCC VR 158 infected in Vero 76 cells after 2 days by plaque reduction assays; type: functional, organism-based; settings: ATCC VR 158, Vero 76, 48 h
[11] = Antiviral activity against Vaccinia virus Lister ATCC VR-1549 infected in Vero 76 cells after 3 days by plaque reduction assays; type: functional, cell-based; settings: ATCC VR-1549, Vero 76, 72 h
Human alphaherpesvirus 1 = test: Antiviral activity against Human herpesvirus 1 strain KOS ATCC VR- 1493 infected in Vero 76 cells after 3 days by plaque reduction assays; type: functional, organism-based; settings: Human alphaherpesvirus 1, KOS ATCC VR1493, Vero 76, 72 h

Structure (SMILES)	EC50 [1] [µM]	CC50 at 72 h [2] [µM]	CC50 at 96 h [3] [µM]	EC50 [4] [µM]	CC50 at 72 h [5] [µM]	EC50 (Yellow fever virus) [µM]	EC50 [6] [µM]	CC50 [7] [µM]	EC50 (Coxsackievirus B5) [µM]	EC50 [8] [µM]	EC50 [9] [µM]	EC50 [10] [µM]	EC50 [11] [µM]	EC50 (Human alphaherpesvirus 1) [µM]
CC(=O)c1ccc(-c2nc3ccncc3[nH]2)cc1	7	> 100	> 100	> 100	> 100	> 100	> 100	> 100	> 100	> 100	> 100	> 100	> 100	> 100
N#Cc1ccc(/C=N/c2cc3cccnc3c(Cl)c2N)cc1	2	> 100	46	> 100	> 100	> 100	> 100	> 100	46	> 100	26	> 100	> 100	> 100
Nc1c(/N=C/c2ccc(C(F)(F)F)cc2)cc2cccnc2c1Cl	14	> 100	49	> 100	> 25	> 25	> 25	90	29	57	12	> 90	> 90	> 100
Nc1c(/N=C/c2ccc([N+](=O)[O-])cc2)cc2cccnc2c1Cl	1.7	> 100	53	> 100	> 100	> 100	> 100	> 100	> 100	> 100	14	> 100	88	> 100
Nc1c(/N=C/c2ccc(C(F)(F)F)c([N+](=O)[O-])c2)cc2cccnc2c1Cl	11	> 100	20	> 100	> 100	> 75	> 100	90	16	22	> 90	> 90	> 90	> 100
C[C@@]1(O)[C@H](O)[C@@H](CO)O[C@H]1n1ccc(N)nc1=O						> 100	16							
C[C@@]1(O)[C@H](O)[C@@H](CO)O[C@H]1n1cnc2c(=O)[nH]c(N)nc21 [2'-B-METHYL-GUANOSINE]	1.1	> 100			> 100									
C#C[C@@]1(O)[C@H](O)[C@@H](CO)O[C@H]1n1ccc(N)nc1=O [2'-ETHYNYL-D-CYTIDINE]								> 100		23				
O=c1cnn([C@@H]2O[C@H](CO)[C@@H](O)[C@H]2O)c(=O)[nH]1 [6-AZAURIDINE]								≥ 12.5			1.2			
Nc1nc2c(ncn2COCCO)c(=O)[nH]1 [ACYCLOVIR]								> 100						
Nc1ccn(C[C@@H](CO)OCP(=O)(O)O)c(=O)n1 [CIDOFOVIR]								> 100					19	
